ChEMBL document CHEMBL2029242 (J Med Chem, 2012)

What was measured:
Mus musculus [1] = experiment: Inhibition of BRAF V600E mutant-mediated MEK phosphorylation in human COLO205 cells xenografted in athymic nude mouse at 55 mg/kg, po after 10 hrs; assay type: functional; conditions: COLO 205, 10 h
Summary of the method: (§1)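 Mice bearing Colo-205 xenografts got one oral dose in 22% HPβCD; vehicle controls were run. Tumors were collected at time points over 24 h and lysed. pMEK and total MEK in the lysates were measured by immunoblotting and ELISA, and pMEK was normalized to total MEK.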

[2] = AUC (0 to 24 hrs) in beagle dog at 10 mg/kg, po; assay type: ADME, organism-based, Canis lupus familiaris; set-up: time < 24 hr, dose 10 mg/kg, route oral; conditions: plasma
Summary of the method: (§2)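 Single-dose PK. Rats: male Sprague−Dawley, jugular-catheterized, 1 mg/kg iv in 3:1 PEG400/water (n = 2) and 10 mg/kg po in Pharmatek #6 (n = 3). Female athymic nude mice: 100 mg/kg po in Pharmatek #6 (n = 3). Beagle dogs and male cynomolgus monkeys (n = 3): crossover, 1 mg/kg iv and 10 mg/kg po in 22% HPβCD, overnight fast. Plasma LC-MS/MS to 24 h; noncompartmental parameters, mean ± SD.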

[3] = Half life in dog liver microsomes; assay type: ADME, Canis lupus familiaris, Microsome
Summary of the method: (§3)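 Pooled liver microsomes (0.5 mg/mL) in 0.1 M phosphate pH 7.4 with 6.5 mM MgCl2 and compound at 1 μM (0.2% DMSO). NADPH (1 mM) started the reaction at 37 °C, with minus-NADPH and testosterone controls. Aliquots taken at 0, 5, 15, 30 and 60 min were quenched in acetonitrile; duplicates.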

[4] = target: Tyrosine-protein kinase JAK2 (Homo sapiens, UniProt O60674); experiment: Inhibition of JAK2 in human HEK293 cells after 1 hr by competition binding assay; assay type: cell-based
Sequence of Tyrosine-protein kinase JAK2 (O60674 whole entry): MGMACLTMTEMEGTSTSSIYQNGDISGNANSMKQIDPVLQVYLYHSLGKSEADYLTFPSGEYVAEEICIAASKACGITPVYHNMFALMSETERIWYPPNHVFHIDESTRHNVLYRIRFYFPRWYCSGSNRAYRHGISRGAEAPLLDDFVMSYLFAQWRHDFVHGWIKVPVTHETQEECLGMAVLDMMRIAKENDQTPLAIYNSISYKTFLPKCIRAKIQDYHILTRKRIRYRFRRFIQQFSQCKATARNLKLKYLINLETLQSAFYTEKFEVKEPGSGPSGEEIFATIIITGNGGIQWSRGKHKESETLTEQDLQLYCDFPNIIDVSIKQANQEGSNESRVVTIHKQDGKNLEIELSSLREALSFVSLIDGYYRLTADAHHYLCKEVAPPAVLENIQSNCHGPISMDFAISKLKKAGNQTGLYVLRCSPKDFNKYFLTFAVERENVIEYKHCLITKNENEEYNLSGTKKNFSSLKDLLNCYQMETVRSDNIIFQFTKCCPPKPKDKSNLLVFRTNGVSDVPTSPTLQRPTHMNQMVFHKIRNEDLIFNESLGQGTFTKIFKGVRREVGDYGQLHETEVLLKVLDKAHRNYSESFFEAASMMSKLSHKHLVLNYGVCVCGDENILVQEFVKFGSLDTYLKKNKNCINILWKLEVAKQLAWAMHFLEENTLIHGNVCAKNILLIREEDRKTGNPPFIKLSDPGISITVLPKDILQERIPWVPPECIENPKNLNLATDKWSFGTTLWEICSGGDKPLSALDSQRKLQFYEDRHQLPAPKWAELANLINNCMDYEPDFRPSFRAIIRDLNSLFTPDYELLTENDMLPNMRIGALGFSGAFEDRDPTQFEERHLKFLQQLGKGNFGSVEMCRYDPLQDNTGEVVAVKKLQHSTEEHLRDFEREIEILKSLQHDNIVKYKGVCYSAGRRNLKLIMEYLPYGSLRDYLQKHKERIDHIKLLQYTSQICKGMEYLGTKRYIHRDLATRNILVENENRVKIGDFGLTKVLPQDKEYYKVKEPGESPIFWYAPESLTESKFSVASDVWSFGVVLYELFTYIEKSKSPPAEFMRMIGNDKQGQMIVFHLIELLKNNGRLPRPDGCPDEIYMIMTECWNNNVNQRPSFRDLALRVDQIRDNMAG
Summary of the method: (§4)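 Unbound kinase was captured on immobilized affinity ligand and quantified by qPCR. Kd came from eleven serial 3-fold dilutions, as the mean of duplicates.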

COLO 205 = experiment: Antitumor activity against human COLO205 cells xenografted in athymic nude mouse assessed as partial tumor regression at 30 mg/kg, po bid for 14 days; assay type: functional
Summary of the method: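 Athymic nude mice carried subcutaneous flank Colo-205 xenografts (1 × 10^6 cells), randomized at 150−200 mm3 (n = 10/group). Oral dosing BID for 14 days in 22% HPβCD against vehicle controls. Caliper volumes W2(L/2) taken three times weekly. Partial regression: volume fell in ≥3 successive measurements to below the starting volume while the tumor stayed palpable.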

[5] = target: Dual specificity mitogen-activated protein kinase kinase 1 (Homo sapiens, UniProt Q02750); experiment: Inhibition of MEK1 in human HEK293 cells after 1 hr by competition binding assay; assay type: cell-based
Sequence of Dual specificity mitogen-activated protein kinase kinase 1 (Q02750 whole entry): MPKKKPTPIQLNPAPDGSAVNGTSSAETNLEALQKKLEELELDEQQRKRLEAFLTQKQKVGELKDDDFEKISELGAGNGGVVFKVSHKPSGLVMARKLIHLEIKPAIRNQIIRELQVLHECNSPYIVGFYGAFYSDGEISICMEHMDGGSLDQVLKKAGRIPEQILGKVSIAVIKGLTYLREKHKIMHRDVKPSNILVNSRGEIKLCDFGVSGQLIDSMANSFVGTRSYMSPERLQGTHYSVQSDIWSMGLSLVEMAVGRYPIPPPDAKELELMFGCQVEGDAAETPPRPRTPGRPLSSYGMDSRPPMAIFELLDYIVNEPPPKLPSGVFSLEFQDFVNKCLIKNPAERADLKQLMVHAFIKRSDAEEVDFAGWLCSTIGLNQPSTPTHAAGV
Summary of the method: (§5)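 KINOMEscan competition binding. Binding reactions ran at rt for 1 h. Unbound kinase was captured on an immobilized affinity ligand and quantified by qPCR. Each kinase was tested individually.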

Aurora kinase B = Aurora kinase B (Homo sapiens, UniProt Q96GD4); experiment: Inhibition of Aurora B in human HEK293 cells after 1 hr by competition binding assay; assay type: cell-based; summary of the method: as §5
Mus musculus [6] = experiment: Inhibition of BRAF V600E mutant-mediated MEK phosphorylation in human COLO205 cells xenografted in athymic nude mouse at 55 mg/kg, po after 2 hrs; assay type: functional; conditions: COLO 205, 2 h; summary of the method: as §1
[7] = Volume of distribution in beagle dog at 1 mg/kg, iv and 10 mg/kg, po; assay type: ADME, organism-based, Canis lupus familiaris; conditions: in vivo
Summary of the method: (§6)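 Male non-naive cynomolgus monkeys (2.6–3.4 kg) and beagle dogs (10.3–11.9 kg), n = 3 each, were dosed in a crossover design with a ≥7-day washout. Doses were 10 mg/kg by nasogastric gavage and 1 mg/kg as a saphenous iv bolus, both free base in 22% HPβCD. Animals were fasted overnight until about 4 h post dose. Femoral plasma was sampled from predose to 24 h and analyzed by LC-MS/MS. Parameters came from noncompartmental analysis; mean ± SD reported.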

Hs-578T = experiment: Cytotoxicity against human Hs578T cells expressing wild type BRAF after 72 hrs by cell titer blue assay; assay type: functional, cell-based
Summary of the method: (§7)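 Cells were grown in ATCC-recommended media and kept overnight in 0.5% serum. They were then exposed to compound for 72 h, and Cell Titer Blue was added for 3 h. EC50 came from fluorometric concentration−response curves, run in duplicate and repeated at least once.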

COLO-679 = experiment: Cytotoxicity against human COLO679 cells expressing BRAF V600E mutant after 72 hrs by cell titer blue assay; assay type: functional, cell-based; conditions: COLO-679, 72 h; summary of the method: as §7
Liver [8] = experiment: Intrinsic clearance in dog liver microsomes; assay type: ADME, Canis lupus familiaris, Microsome
Summary of the method: (§8)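 Pooled liver microsomes (0.5 mg/mL) were premixed with 0.1 M phosphate buffer pH 7.4, 6.5 mM MgCl2 and test compound (1 μM final, 0.2% DMSO). NADPH (1 mM) started the reaction at 37 °C, in duplicate. Minus-NADPH and testosterone controls were included. Aliquots were taken at 0, 5, 15, 30 and 60 min and quenched in acetonitrile containing internal standard.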

Liver [9] = experiment: Intrinsic clearance in mouse liver microsomes; assay type: ADME, Microsome
[10] = Tmax in Sprague-Dawley rat at 10 mg/kg, po; assay type: ADME, organism-based; set-up: dose 10 mg/kg, route oral; conditions: in vivo
Summary of the method: (§9)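 Male Sprague-Dawley rats (250–350 g, jugular-catheterized) received a single dose either iv at 1 mg/kg in 3:1 PEG400/water (n = 2) or po at 10 mg/kg in Pharmatek #6 (n = 3). Plasma was sampled at 5 min (iv only), 15 and 30 min, and 1, 2, 4, 6 and 24 h. Samples were analyzed by LC-MS/MS after acetonitrile precipitation. Parameters came from noncompartmental linear-trapezoidal analysis of individual animals.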

[11] = Clearance in Cynomolgus monkey at 1 mg/kg, iv and 10 mg/kg, po; assay type: ADME, organism-based, Macaca fascicularis; conditions: in vivo; summary of the method: as §2
[12] = target: Phosphatidylinositol 4,5-bisphosphate 3-kinase catalytic subunit alpha isoform (Homo sapiens, UniProt P42336); experiment: Inhibition of PIK3-CA in human HEK293 cells after 1 hr by competition binding assay; assay type: cell-based; summary of the method: as §4
Sequence of Phosphatidylinositol 4,5-bisphosphate 3-kinase catalytic subunit alpha isoform (P42336 whole entry, canonical isoform): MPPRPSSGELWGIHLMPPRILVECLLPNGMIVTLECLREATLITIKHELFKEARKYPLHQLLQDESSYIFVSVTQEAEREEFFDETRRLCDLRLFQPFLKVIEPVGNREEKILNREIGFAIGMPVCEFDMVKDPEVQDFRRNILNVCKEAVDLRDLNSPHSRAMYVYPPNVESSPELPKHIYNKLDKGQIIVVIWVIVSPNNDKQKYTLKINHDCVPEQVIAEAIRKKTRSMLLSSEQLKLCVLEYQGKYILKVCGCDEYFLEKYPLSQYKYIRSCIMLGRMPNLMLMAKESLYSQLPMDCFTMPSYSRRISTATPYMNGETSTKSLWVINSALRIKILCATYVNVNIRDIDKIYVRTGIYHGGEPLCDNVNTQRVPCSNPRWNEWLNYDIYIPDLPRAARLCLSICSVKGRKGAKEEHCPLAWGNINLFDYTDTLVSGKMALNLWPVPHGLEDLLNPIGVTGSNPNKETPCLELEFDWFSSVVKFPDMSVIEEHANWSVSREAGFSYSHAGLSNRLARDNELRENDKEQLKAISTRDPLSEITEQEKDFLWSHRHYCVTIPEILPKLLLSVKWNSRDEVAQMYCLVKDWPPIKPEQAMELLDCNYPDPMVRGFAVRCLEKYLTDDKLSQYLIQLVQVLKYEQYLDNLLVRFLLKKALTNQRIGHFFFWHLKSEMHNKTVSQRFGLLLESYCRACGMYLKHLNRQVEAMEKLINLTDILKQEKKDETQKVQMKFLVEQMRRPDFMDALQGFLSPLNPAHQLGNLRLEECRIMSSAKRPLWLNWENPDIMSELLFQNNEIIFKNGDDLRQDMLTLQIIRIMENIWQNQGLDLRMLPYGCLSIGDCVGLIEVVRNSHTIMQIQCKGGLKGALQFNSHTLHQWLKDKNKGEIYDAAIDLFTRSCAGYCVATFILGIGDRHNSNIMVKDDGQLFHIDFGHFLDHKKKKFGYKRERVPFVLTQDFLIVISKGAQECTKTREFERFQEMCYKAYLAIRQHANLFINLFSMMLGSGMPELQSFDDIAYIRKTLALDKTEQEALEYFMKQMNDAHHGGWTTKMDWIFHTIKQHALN

Liver microsomes = experiment: Intrinsic clearance in human liver microsomes; assay type: ADME, Microsome; summary of the method: as §8
[13] = target: Phosphatidylinositol 4,5-bisphosphate 3-kinase catalytic subunit beta isoform (Homo sapiens, UniProt P42338); experiment: Inhibition of PIK3-CB in human HEK293 cells after 1 hr by competition binding assay; assay type: cell-based; summary of the method: as §4
[14] = Oral bioavailability in beagle dog at 10 mg/kg; assay type: ADME, organism-based, Canis lupus familiaris; conditions: in vivo; summary of the method: as §6
Aurora kinase A = Aurora kinase A (Homo sapiens, UniProt O14965); experiment: Inhibition of Aurora A in human HEK293 cells after 1 hr by competition binding assay; assay type: cell-based; summary of the method: as §5
[15] = target: Tyrosine-protein kinase JAK3 (Homo sapiens, UniProt P52333); experiment: Inhibition of JAK3 in human HEK293 cells after 1 hr by competition binding assay; assay type: cell-based; summary of the method: as §4
Sequence of Tyrosine-protein kinase JAK3 (P52333 whole entry): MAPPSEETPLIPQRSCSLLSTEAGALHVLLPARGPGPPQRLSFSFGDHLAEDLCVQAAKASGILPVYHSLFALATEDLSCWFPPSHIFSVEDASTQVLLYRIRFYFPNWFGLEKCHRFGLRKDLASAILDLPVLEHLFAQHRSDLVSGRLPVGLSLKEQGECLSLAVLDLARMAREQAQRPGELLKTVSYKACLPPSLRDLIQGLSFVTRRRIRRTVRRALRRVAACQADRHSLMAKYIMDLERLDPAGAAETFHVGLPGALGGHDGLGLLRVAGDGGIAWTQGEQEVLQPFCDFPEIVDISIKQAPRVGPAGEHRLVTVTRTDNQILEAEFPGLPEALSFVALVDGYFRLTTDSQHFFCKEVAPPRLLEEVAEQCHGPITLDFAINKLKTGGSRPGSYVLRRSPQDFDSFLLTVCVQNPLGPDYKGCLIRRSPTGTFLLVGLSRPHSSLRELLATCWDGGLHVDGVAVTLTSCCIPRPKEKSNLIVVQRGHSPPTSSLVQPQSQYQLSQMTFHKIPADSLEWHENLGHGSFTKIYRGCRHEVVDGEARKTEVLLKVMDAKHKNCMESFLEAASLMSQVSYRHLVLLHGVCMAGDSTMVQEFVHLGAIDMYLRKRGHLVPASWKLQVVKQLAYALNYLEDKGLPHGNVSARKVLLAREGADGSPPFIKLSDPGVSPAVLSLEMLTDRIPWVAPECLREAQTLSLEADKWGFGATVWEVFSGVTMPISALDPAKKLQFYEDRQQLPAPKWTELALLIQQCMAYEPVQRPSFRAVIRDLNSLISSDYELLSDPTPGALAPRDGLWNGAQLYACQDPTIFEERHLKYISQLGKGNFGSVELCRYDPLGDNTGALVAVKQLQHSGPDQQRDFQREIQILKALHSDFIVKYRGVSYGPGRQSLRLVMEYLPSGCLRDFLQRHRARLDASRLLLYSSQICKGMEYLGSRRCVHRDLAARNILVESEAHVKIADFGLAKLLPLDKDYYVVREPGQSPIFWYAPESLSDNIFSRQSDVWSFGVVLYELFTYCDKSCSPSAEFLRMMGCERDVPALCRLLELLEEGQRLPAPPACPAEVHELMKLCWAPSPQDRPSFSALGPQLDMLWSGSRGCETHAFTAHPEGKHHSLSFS

PC-3 = experiment: Cytotoxicity against human PC3 cells expressing wild type BRAF after 72 hrs by cell titer blue assay; assay type: functional, cell-based; conditions: PC-3, 72 h; summary of the method: as §7
[16] = AUC (infinity) in athymic nude mouse at 100 mg/kg, po; assay type: ADME, organism-based; set-up: time infinity, dose 100 mg/kg, route oral; conditions: plasma; summary of the method: as §2
[17] = Tmax in beagle dog at 10 mg/kg, po; assay type: ADME, organism-based, Canis lupus familiaris; set-up: dose 10 mg/kg, route oral; conditions: in vivo; summary of the method: as §6
[18] = target: Tyrosine-protein kinase ABL1 (Homo sapiens, UniProt P00519); experiment: Inhibition of Abl1 in human HEK293 cells after 1 hr by competition binding assay; assay type: cell-based; summary of the method: as §5
Sequence of Tyrosine-protein kinase ABL1 (P00519 whole entry): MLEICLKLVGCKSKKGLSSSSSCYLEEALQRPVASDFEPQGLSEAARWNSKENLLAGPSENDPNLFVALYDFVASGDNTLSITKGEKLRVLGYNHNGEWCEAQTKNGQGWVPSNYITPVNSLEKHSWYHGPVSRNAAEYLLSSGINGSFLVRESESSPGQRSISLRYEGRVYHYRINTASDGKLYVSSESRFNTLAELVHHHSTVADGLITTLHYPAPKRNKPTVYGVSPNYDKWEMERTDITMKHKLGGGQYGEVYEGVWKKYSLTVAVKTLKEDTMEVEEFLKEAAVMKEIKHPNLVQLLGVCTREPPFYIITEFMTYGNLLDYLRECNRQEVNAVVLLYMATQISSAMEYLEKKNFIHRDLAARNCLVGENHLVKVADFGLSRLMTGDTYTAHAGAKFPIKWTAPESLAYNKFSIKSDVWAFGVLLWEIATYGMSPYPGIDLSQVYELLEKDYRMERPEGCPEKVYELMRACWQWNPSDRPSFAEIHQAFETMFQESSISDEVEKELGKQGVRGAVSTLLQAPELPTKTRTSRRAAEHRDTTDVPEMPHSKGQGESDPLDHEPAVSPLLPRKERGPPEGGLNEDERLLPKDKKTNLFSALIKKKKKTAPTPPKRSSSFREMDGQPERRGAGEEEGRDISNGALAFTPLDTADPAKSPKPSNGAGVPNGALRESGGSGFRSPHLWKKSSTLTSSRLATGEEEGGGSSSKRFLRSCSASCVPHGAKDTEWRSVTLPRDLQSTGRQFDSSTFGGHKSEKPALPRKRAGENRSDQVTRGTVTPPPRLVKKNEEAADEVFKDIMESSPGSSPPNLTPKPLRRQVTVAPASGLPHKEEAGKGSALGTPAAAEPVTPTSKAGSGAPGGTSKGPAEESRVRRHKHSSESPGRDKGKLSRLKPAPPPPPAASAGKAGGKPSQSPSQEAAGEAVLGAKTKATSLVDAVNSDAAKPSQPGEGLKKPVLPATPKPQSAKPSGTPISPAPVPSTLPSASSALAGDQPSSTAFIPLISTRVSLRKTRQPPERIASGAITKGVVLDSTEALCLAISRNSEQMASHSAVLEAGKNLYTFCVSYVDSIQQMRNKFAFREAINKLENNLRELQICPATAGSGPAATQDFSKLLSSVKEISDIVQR

[19] = Volume of distribution in Sprague-Dawley rat at 1 mg/kg, iv and 10 mg/kg, po; assay type: ADME, organism-based; conditions: in vivo; summary of the method: as §9
[20] = Intrinsic clearance in Cynomolgus monkey liver microsomes; assay type: ADME, Macaca fascicularis, Microsome; summary of the method: as §3

AUC(0-t) at 24 h [2]: 55.1 µM·h | half-life [3]: > 1 h | Kd [4]: 4.7 µM | Kd [5]: 7.1 µM | Kd (Aurora kinase B): > 10 µM | Vd [7]: 4.5 L/kg | CLH (Liver [8]): < 23 µL/min/mg | CLH (Liver [9]): < 23 µL/min/mg | Tmax [10]: 2 h | clearance [11]: 6.7 mL/min/kg | Kd [12]: > 10 µM | CLH (Liver microsomes): < 23 µL/min/mg | Kd [13]: > 10 µM | bioavailability [14]: 100% | Kd (Aurora kinase A): > 10 µM | Kd [15]: > 10 µM | AUC(0-inf) [16]: 394 µM·h | Tmax [17]: 2 h | Kd [18]: 0.003 µM | Vd [19]: 1.6 L/kg | CLH [20]: < 23 µL/min/mg
Compound: COc1cc2ncnc(Oc3cccc(NC(=O)Nc4cc(C(C)(C)C(F)(F)F)on4)c3)c2cc1OC [CEP-32496]
inhibition in vivo at 55 mg/kg (Mus musculus [1]): 57% | Activity (COLO 205): 40% | inhibition in vivo at 55 mg/kg (Mus musculus [6]): 75% | EC50 (Hs-578T): 2.74 µM | EC50 (COLO-679): 0.211 µM | EC50 (PC-3): 6.26 µM
